Reference: paper PMC10432884 (Clinical and Translational Science, 2023)
Entries after “also recorded” stand apart in the source; their conditions may differ.

Legend:
[1] = test system: healthy subjects; test: MAD phase CNS test battery; type: in vivo, human
[2] = FI phase pharmacokinetics; type: in vivo, human
Summary of the method: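 Open-label, randomized two-period crossover in 14 healthy subjects. Each received a single 10 mg oral tablet fasted, or ~30 min after a high-fat meal (800–1000 kcal). Washout was 21 days. Plasma (K-EDTA) was sampled predose and 15 min–48 h postdose, plus days 7 and 14 (period 1) and days 5 and 9 (period 2), and assayed by validated LC-MS/MS (LLOQ 1.00 ng/mL). Cmax, AUCτ and AUCinf were compared by ANOVA (food, sequence, period fixed; subject-within-sequence random).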

[3] = test system: healthy subjects; test: First-in-human trial, food-interaction; type: in vivo
Summary of the method: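 Safety covered all dosed subjects in the SAD, MAD and FI phases: AEs (MedDRA 21.1), concomitant medication, vital signs, ECGs, physical exams and safety labs. BP was taken after 5 min supine, then ≥1 min sitting and 1–3 min standing. Orthostasis was defined as an SBP fall ≥20 mmHg or DBP fall ≥10 mmHg within 3 min standing. TEAEs were summarized by treatment, organ class, severity and drug-relatedness.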

[4] = MAD phase pharmacokinetics; type: in vivo, human; details: for PTR, GeoMean / PTR, Median: peak-to-trough ratio; for R max, GeoMean / R max, Median: accumulation ratio from C max; for R through, GeoMean / R through, Median: accumulation ratio from C trough; for t 1/2_eff, Median / t 1/2_eff, GeoMean: effective half-life based on accumulation
Summary of the method: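 MAD phase, 2–15 mg q.d. oral for 14 days. Plasma was sampled predose daily and 15 min–48 h on days 1 and 14. Urine was pooled over 24 h on days 1 and 14. One CSF sample was taken 3 h postdose on day 7 (10 mg cohort). All matrices were assayed by validated LC-MS/MS. Derived: Cmax, Tmax, t1/2, AUCτ, Ctrough, peak-to-trough ratio, accumulation ratios, and CSF/plasma ratio corrected for protein binding. Results reported as geometric means (95% CI) and medians.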

[5] = FI sequence 10 mg Fasted‐Fed (n = 7)
[6] = FI sequence 10 mg Fed‐Fasted (n = 7)

In the case of `Fc1ccccc1Cc1nc(-c2nc(C(F)(F)F)n[nH]2)cn2ccnc12` [zagociguat, 8‐(2‐fluorobenzyl)‐6‐(3‐(trifluoromethyl)‐1H‐1,2,4‐triazol‐5‐yl)imidazo[1,2‐a]pyrazine], the “pEEG and CNS tests, differences between placebo and zagociguat groups” value [1] is reported as “No dose‐dependent or consistent statistically significant differences”, the Food effect ([2]; FI 10 mg, high-fat meal vs fasted) is reported as “no food effects were observed” and the “C max LSM ratio fed vs. fasted” value ([2]; FI 10 mg, 95% CI: 0.94, 1.03) is reported as 0.99. The “Plasma concentration in predose samples of second treatment period” value ([2]; FI, 21-day washout, limit of quantification 1.00 ng/mL) was “below the limit of quantification”, the Orthostatic hypotension events ([3]; FI phase) was “No orthostatic hypotension events” and the “Subjects with dizziness TEAEs” value ([3]; FI phase, 10 mg, fed and fasted) was “Three”. For the same compound, the “Subjects discontinued from study drug due to ≥1 TEAE” value [3, 5] was 0 n, the “Subjects with ≥1 SAE” value [3, 5] was 0 n and the “Subjects with ≥1 study drug related TEAE” value [3, 5] was 2 n. The TEAEs [3, 5] was 7 n, the “Subjects discontinued from study drug due to ≥1 TEAE” value [3, 6] was 0 n and the “Subjects with ≥1 SAE” value [3, 6] was 0 n. The “Subjects with ≥1 study drug related TEAE” value [3, 6] was 1 n, the TEAEs [3, 6] was 7 n and the CNS penetration ([4]; CSF sampling during the MAD phase) was “confirmed by cerebrospinal fluid sampling; also recorded: confirmed by CSF sampling”. The “Dose level from which detectable in urine” value ([4]; MAD) was 2 mg, the “C trough, GeoMean” value ([4]; MAD 2 mg q.d., day 1) was 0.16113 µg/mL and the “C trough, Median” value ([4]; MAD 2 mg q.d., day 1) was 0.157 µg/mL. The “PTR, GeoMean” value ([4]; MAD 2 mg q.d., day 1) was 1.62, the “PTR, Median” value ([4]; MAD 2 mg q.d., day 1) was 1.64 and the “PTR, GeoMean” value ([4]; MAD 2 mg q.d., day 14) was 1.41. For the same compound, the “PTR, Median” value ([4]; MAD 2 mg q.d., day 14) was 1.40, the “R max, GeoMean” value ([4]; MAD 2 mg q.d.) was 3.38 and the “R max, Median” value ([4]; MAD 2 mg q.d.) was 3.32. The “R through, GeoMean” value ([4]; MAD 2 mg q.d.) was 3.87, the “R through, Median” value ([4]; MAD 2 mg q.d.) was 4.06 and the “t 1/2_eff, Median” value ([4]; MAD 2 mg q.d.) was 54.46 h. For the same compound, the “PTR, GeoMean” value ([4]; MAD 5 mg q.d., day 1) was 1.55, the “PTR, Median” value ([4]; MAD 5 mg q.d., day 1) was 1.50 and the “PTR, GeoMean” value ([4]; MAD 5 mg q.d., day 14) was 1.35. For the same compound, the “PTR, Median” value ([4]; MAD 5 mg q.d., day 14) was 1.34, the “R max, GeoMean” value ([4]; MAD 5 mg q.d.) was 3.45 and the “R max, Median” value ([4]; MAD 5 mg q.d.) was 3.56. For the same compound, the “R through, GeoMean” value ([4]; MAD 5 mg q.d.) was 3.98, the “R through, Median” value ([4]; MAD 5 mg q.d.) was 3.79 and the “t 1/2_eff, GeoMean” value ([4]; MAD 5 mg q.d.) was 54.60 h. The “t 1/2_eff, Median” value ([4]; MAD 5 mg q.d.) was 56.63 h, the “PTR, Median” value ([4]; MAD 10 mg q.d., day 1) was 1.36 and the “PTR, GeoMean” value ([4]; MAD 10 mg q.d., day 14) was 1.37. The “PTR, Median” value ([4]; MAD 10 mg q.d., day 14) was 1.37, the “R max, GeoMean” value ([4]; MAD 10 mg q.d.) was 3.60 and the “R max, Median” value ([4]; MAD 10 mg q.d.) was 3.68. The “R through, GeoMean” value ([4]; MAD 10 mg q.d.) was 3.79, the “R through, Median” value ([4]; MAD 10 mg q.d.) was 3.56 and the “t 1/2_eff, GeoMean” value ([4]; MAD 10 mg q.d.) was 54.29 h. The “t 1/2_eff, Median” value ([4]; MAD 10 mg q.d.) was 54.53 h, the “C trough, GeoMean” value ([4]; MAD 15 mg q.d., day 1) was 1.1732 µg/mL and the “C trough, Median” value ([4]; MAD 15 mg q.d., day 1) was 1.165 µg/mL. The “PTR, GeoMean” value ([4]; MAD 15 mg q.d., day 1) was 1.38, the “PTR, Median” value ([4]; MAD 15 mg q.d., day 1) was 1.37 and the “C trough, GeoMean” value ([4]; MAD 15 mg q.d., day 11) was 4.14925 µg/mL. For the same compound, the “C trough, Median” value ([4]; MAD 15 mg q.d., day 11) was 4.14 µg/mL, the “C trough, GeoMean” value ([4]; MAD 15 mg q.d., day 12) was 4.24679 µg/mL and the “C trough, Median” value ([4]; MAD 15 mg q.d., day 12) was 4.14 µg/mL. The “C trough, GeoMean” value ([4]; MAD 15 mg q.d., day 13) was 4.15721 µg/mL, the “C trough, Median” value ([4]; MAD 15 mg q.d., day 13) was 4.16 µg/mL and the “C trough, GeoMean” value ([4]; MAD 15 mg q.d., day 14) was 4.3779 µg/mL. The “C trough, Median” value ([4]; MAD 15 mg q.d., day 14) was 4.275 µg/mL, the “PTR, GeoMean” value ([4]; MAD 15 mg q.d., day 14) was 1.35 and the “PTR, Median” value ([4]; MAD 15 mg q.d., day 14) was 1.33. For the same compound, the “R max, GeoMean” value ([4]; MAD 15 mg q.d.) was 3.61, the “R max, Median” value ([4]; MAD 15 mg q.d.) was 3.54 and the “R through, GeoMean” value ([4]; MAD 15 mg q.d.) was 3.73. For the same compound, the “R through, Median” value ([4]; MAD 15 mg q.d.) was 3.81, the “t 1/2_eff, GeoMean” value ([4]; MAD 15 mg q.d.) was 52.80 h and the “t 1/2_eff, Median” value ([4]; MAD 15 mg q.d.) was 51.81 h. The “Dose linearity analysis using AUC τ and C max” value ([4]; MAD day 1 and day 14 (Table S6)) was “indicated dose proportionality”, the “Day on which steady-state was attained” value ([4]; MAD, all doses administered, Helmert contrasts of trough concentrations) was 11 days and the AUC ([4]; both, human, plasma, oral, 2 mg, AUC τ, GeoMean, MAD 2 mg q.d., day 1) was 4.5 µg·h/mL.
